{"source": "ChEMBL document CHEMBL1921714", "about": "“Discovery of aminobenzyloxyarylamides as κ opioid receptor selective antagonists: application to preclinical development of a κ opioid receptor antagonist receptor occupancy tracer” (J Med Chem, 2011)", "note": "Activity calls are given as the source filed them. The calls are words filed in the database; no cut-off is given here.", "data": [{"tested_on": "CHO", "experiment": "Selectivity ratio of Kb for human opioid mu receptor expressed in CHO cells to Kb for human opioid kappa receptor expressed in CHO cells", "assay_type": "cell-based", "how_it_was_run": "(§1)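 Kb ratios from antagonist [35S]GTP-γ-S SPA on CHO (κ, μ) or HEK293 (δ) membranes. Agonists at about 80% maximal: U69,593 300 nM (κ), DAMGO 1 μM (μ), DPDPE 30 nM (δ). 11-point curves, top 1 or 10 μM. Nonspecific binding: NorBNI, naltrexone or naltriben, each 10 μM. Kb = IC50/(1+D/EC50); geometric means with SEM.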", "values": [{"smiles": "NC(=O)c1ccc(Oc2ccc(CN3CCCC3c3ccccc3)cc2)nc1", "note": "(racemic)", "Ratio": 9}, {"smiles": "NC(=O)c1ccc(Oc2ccc(CN3CCCC3c3cccc(F)c3)cc2)c(F)c1", "note": "(racemic)", "Ratio": 18}, {"smiles": "CC1(C)CN(Cc2ccc(Oc3ccc(C(N)=O)cn3)cc2)[C@H]1c1ccccc1", "Ratio": 3}, {"smiles": "NC(=O)c1ccc(Oc2ccc(CN3CCC[C@@H]3c3cccc(F)c3)cc2)c(F)c1", "Ratio": "> 5"}, {"smiles": "Cc1cc(C)cc([C@H]2CCCN2Cc2ccc(Oc3ccc(C(N)=O)cc3F)cc2)c1", "Ratio": 2}]}, {"tested_on": "HEK293", "experiment": "Selectivity ratio of Kb for human opioid delta receptor expressed in HEK293 cells to Kb for human opioid kappa receptor expressed in CHO cells", "assay_type": "cell-based", "how_it_was_run": "as §1", "values": [{"smiles": "NC(=O)c1ccc(Oc2ccc(CN3CCCC3c3ccccc3)cc2)nc1", "note": "(racemic)", "Ratio": 37}, {"smiles": "NC(=O)c1ccc(Oc2ccc(CN3CCCC3c3cccc(F)c3)cc2)c(F)c1", "note": "(racemic)", "Ratio": 149}, {"smiles": "CC1(C)CN(Cc2ccc(Oc3ccc(C(N)=O)cn3)cc2)[C@H]1c1ccccc1", "Ratio": "> 65"}, {"smiles": "NC(=O)c1ccc(Oc2ccc(CN3CCC[C@@H]3c3cccc(F)c3)cc2)c(F)c1", "Ratio": "> 5"}, {"smiles": "Cc1cc(C)cc([C@H]2CCCN2Cc2ccc(Oc3ccc(C(N)=O)cc3F)cc2)c1", "Ratio": 5}]}, {"molecular_target": "T1, Mu-type opioid receptor (Homo sapiens, UniProt P35372)", "T1 sequence (P35372 whole entry)": "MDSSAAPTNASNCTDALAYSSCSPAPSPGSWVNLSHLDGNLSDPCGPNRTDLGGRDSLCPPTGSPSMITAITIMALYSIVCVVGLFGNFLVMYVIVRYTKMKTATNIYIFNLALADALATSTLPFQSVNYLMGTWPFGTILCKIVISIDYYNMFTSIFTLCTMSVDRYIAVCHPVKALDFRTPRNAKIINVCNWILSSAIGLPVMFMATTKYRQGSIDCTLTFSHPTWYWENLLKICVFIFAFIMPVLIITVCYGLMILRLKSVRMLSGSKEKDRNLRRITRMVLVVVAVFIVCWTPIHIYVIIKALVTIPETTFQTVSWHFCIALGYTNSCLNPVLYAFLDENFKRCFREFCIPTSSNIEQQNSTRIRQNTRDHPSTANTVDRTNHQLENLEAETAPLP", "experiment": "Displacement of [3H]diprenorphine from human opioid mu receptor expressed in CHO cells after 120 mins by scintillation counting", "assay_type": "cell-based", "how_it_was_run": "(§2)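 11-point curves, 0.01 nM–1 μM final. 120 min at 22 °C, then filtration and scintillation counting. Nonspecific binding set by 10 μM naltrexone. Four-parameter IC50; Ki by Cheng–Prusoff.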", "units": {"Ki": "nM"}, "values": [{"smiles": "NC(=O)c1ccc(Oc2ccc(CN3CCCC3c3ccccc3)cc2)nc1", "note": "(racemic)", "Ki": 232}, {"smiles": "NC(=O)c1ccc(Oc2ccc(CN3CCCC3c3cccc(F)c3)cc2)c(F)c1", "note": "(racemic)", "Ki": 41.1}, {"smiles": "CC1(C)CN(Cc2ccc(Oc3ccc(C(N)=O)cn3)cc2)[C@H]1c1ccccc1", "Ki": 107}, {"smiles": "NC(=O)c1ccc(Oc2ccc(CN3CCC[C@@H]3c3cccc(F)c3)cc2)c(F)c1", "Ki": "> 500"}, {"smiles": "Cc1cc(C)cc([C@H]2CCCN2Cc2ccc(Oc3ccc(C(N)=O)cc3F)cc2)c1", "Ki": 101}]}, {"tested_on": "CHO", "experiment": "Selectivity ratio of Ki for human opioid mu receptor expressed in CHO cells to Ki for human opioid kappa receptor expressed in CHO cells", "assay_type": "cell-based", "values": [{"smiles": "NC(=O)c1ccc(Oc2ccc(CN3CCCC3c3ccccc3)cc2)nc1", "note": "(racemic)", "Ratio Ki": 25}, {"smiles": "NC(=O)c1ccc(Oc2ccc(CN3CCCC3c3cccc(F)c3)cc2)c(F)c1", "note": "(racemic)", "Ratio Ki": 67}, {"smiles": "NC(=O)c1ccc(Oc2ccc(CN3CCC[C@@H]3c3cccc(F)c3)cc2)c(F)c1", "Ratio Ki": "> 9"}, {"smiles": "Cc1cc(C)cc([C@H]2CCCN2Cc2ccc(Oc3ccc(C(N)=O)cc3F)cc2)c1", "Ratio Ki": 7}]}, {"molecular_target": "T2, Kappa-type opioid receptor (Homo sapiens, UniProt P41145)", "T2 sequence (P41145 whole entry)": "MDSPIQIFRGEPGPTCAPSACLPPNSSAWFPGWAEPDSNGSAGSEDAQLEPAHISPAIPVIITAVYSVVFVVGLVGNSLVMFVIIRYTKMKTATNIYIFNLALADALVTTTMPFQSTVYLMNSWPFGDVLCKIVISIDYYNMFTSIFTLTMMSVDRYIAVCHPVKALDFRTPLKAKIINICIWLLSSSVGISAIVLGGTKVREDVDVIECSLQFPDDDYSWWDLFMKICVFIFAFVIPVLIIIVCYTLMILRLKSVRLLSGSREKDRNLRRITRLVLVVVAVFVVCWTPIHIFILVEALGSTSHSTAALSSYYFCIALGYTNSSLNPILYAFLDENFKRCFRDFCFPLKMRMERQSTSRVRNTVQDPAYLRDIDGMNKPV", "experiment": "Antagonist activity at human opioid kappa receptor expressed in CHO cells assessed as inhibition of U69593-induced [35S]GTP-gamma-S binding after 4 hrs by scintillation counting", "assay_type": "functional, cell-based", "units": {"Kb": "nM"}, "values": [{"smiles": "NC(=O)c1ccc(Oc2ccc(CN3CCCC3c3ccccc3)cc2)nc1", "note": "(racemic)", "Kb": 17}, {"smiles": "NC(=O)c1ccc(Oc2ccc(CN3CCCC3c3cccc(F)c3)cc2)c(F)c1", "note": "(racemic)", "Kb": 3.52}, {"smiles": "CC1(C)CN(Cc2ccc(Oc3ccc(C(N)=O)cn3)cc2)[C@H]1c1ccccc1", "Kb": 15.2}, {"smiles": "NC(=O)c1ccc(Oc2ccc(CN3CCC[C@@H]3c3cccc(F)c3)cc2)c(F)c1", "Kb": 88.7}, {"smiles": "Cc1cc(C)cc([C@H]2CCCN2Cc2ccc(Oc3ccc(C(N)=O)cc3F)cc2)c1", "Kb": 44.8}]}, {"molecular_target": "T2, Kappa-type opioid receptor", "experiment": "Displacement of [3H]diprenorphine from human opioid kappa receptor expressed in CHO cells after 120 mins by scintillation counting", "assay_type": "cell-based", "how_it_was_run": "as §2", "units": {"Ki": "nM"}, "values": [{"smiles": "NC(=O)c1ccc(Oc2ccc(CN3CCCC3c3ccccc3)cc2)nc1", "note": "(racemic)", "Ki": 9.21}, {"smiles": "NC(=O)c1ccc(Oc2ccc(CN3CCCC3c3cccc(F)c3)cc2)c(F)c1", "note": "(racemic)", "Ki": 0.617}, {"smiles": "CC1(C)CN(Cc2ccc(Oc3ccc(C(N)=O)cn3)cc2)[C@H]1c1ccccc1", "Ki": 26.7}, {"smiles": "NC(=O)c1ccc(Oc2ccc(CN3CCC[C@@H]3c3cccc(F)c3)cc2)c(F)c1", "Ki": 53.7}, {"smiles": "Cc1cc(C)cc([C@H]2CCCN2Cc2ccc(Oc3ccc(C(N)=O)cc3F)cc2)c1", "Ki": 14}]}, {"tested_on": "HEK293", "experiment": "Selectivity ratio of Ki for human opioid delta receptor expressed in HEK293 cells to Ki for human opioid kappa receptor expressed in CHO cells", "assay_type": "cell-based", "values": [{"smiles": "NC(=O)c1ccc(Oc2ccc(CN3CCCC3c3ccccc3)cc2)nc1", "note": "(racemic)", "Ratio Ki": "> 50"}, {"smiles": "NC(=O)c1ccc(Oc2ccc(CN3CCCC3c3cccc(F)c3)cc2)c(F)c1", "note": "(racemic)", "Ratio Ki": 303}, {"smiles": "NC(=O)c1ccc(Oc2ccc(CN3CCC[C@@H]3c3cccc(F)c3)cc2)c(F)c1", "Ratio Ki": "> 9"}, {"smiles": "Cc1cc(C)cc([C@H]2CCCN2Cc2ccc(Oc3ccc(C(N)=O)cc3F)cc2)c1", "Ratio Ki": 12}]}, {"molecular_target": "T1, Mu-type opioid receptor", "experiment": "Antagonist activity at human opioid mu receptor expressed in CHO cells assessed as inhibition of DAMGO-induced [35S]GTP-gamma-S binding after 4 hrs by scintillation counting", "assay_type": "functional, cell-based", "units": {"Kb": "nM"}, "values": [{"smiles": "NC(=O)c1ccc(Oc2ccc(CN3CCCC3c3ccccc3)cc2)nc1", "note": "(racemic)", "Kb": 150}, {"smiles": "NC(=O)c1ccc(Oc2ccc(CN3CCCC3c3cccc(F)c3)cc2)c(F)c1", "note": "(racemic)", "Kb": 63.5}, {"smiles": "CC1(C)CN(Cc2ccc(Oc3ccc(C(N)=O)cn3)cc2)[C@H]1c1ccccc1", "Kb": 43.8}, {"smiles": "NC(=O)c1ccc(Oc2ccc(CN3CCC[C@@H]3c3cccc(F)c3)cc2)c(F)c1", "Kb": "> 500"}, {"smiles": "Cc1cc(C)cc([C@H]2CCCN2Cc2ccc(Oc3ccc(C(N)=O)cc3F)cc2)c1", "Kb": 69.6}]}, {"molecular_target": "T1, Mu-type opioid receptor", "experiment": "Agonist activity at human opioid mu receptor expressed in CHO cells assessed as stimulation of [35S]-GTPgammaS binding at 10 uM", "assay_type": "functional, cell-based", "how_it_was_run": "(§3)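 Agonist mode: membranes from CHO (κ, μ) or HEK293 (δ) cells expressing cloned human receptors, no agonist added, tested at up to 10 μM. [35S]GTP-γ-S (0.5 nM final) binding in HEPES pH 7.4, MgCl2, NaCl, EDTA, DTT, 200 μM GDP. Read by WGA SPA beads after 2 h (δ) or 4 h (κ, μ) at room temperature, then 4 °C overnight.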", "values": [{"smiles": "NC(=O)c1ccc(Oc2ccc(CN3CCCC3c3ccccc3)cc2)nc1", "note": "(racemic)", "Activity": "inactive"}, {"smiles": "NC(=O)c1ccc(Oc2ccc(CN3CCCC3c3cccc(F)c3)cc2)c(F)c1", "note": "(racemic)", "Activity": "inactive"}, {"smiles": "CC1(C)CN(Cc2ccc(Oc3ccc(C(N)=O)cn3)cc2)[C@H]1c1ccccc1", "Activity": "inactive"}, {"smiles": "NC(=O)c1ccc(Oc2ccc(CN3CCC[C@@H]3c3cccc(F)c3)cc2)c(F)c1", "Activity": "inactive"}, {"smiles": "Cc1cc(C)cc([C@H]2CCCN2Cc2ccc(Oc3ccc(C(N)=O)cc3F)cc2)c1", "Activity": "inactive"}]}, {"molecular_target": "T3, Delta-type opioid receptor (Homo sapiens, UniProt P41143)", "T3 sequence (P41143 whole entry)": "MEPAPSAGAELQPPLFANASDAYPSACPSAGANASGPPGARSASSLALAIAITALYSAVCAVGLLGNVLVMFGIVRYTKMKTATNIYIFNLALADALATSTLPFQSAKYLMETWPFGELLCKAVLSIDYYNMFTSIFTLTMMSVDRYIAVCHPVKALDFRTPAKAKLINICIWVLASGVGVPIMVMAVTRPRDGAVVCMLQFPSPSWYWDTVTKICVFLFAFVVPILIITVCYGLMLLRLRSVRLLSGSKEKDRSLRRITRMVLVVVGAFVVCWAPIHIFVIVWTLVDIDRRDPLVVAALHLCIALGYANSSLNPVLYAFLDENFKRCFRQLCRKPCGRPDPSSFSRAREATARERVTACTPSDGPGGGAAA", "experiment": "Agonist activity at human opioid delta receptor expressed in HEK293 cells assessed as stimulation of [35S]-GTPgammaS binding at 10 uM", "assay_type": "functional, cell-based", "how_it_was_run": "as §3", "values": [{"smiles": "NC(=O)c1ccc(Oc2ccc(CN3CCCC3c3ccccc3)cc2)nc1", "note": "(racemic)", "Activity": "inactive"}, {"smiles": "NC(=O)c1ccc(Oc2ccc(CN3CCCC3c3cccc(F)c3)cc2)c(F)c1", "note": "(racemic)", "Activity": "inactive"}, {"smiles": "CC1(C)CN(Cc2ccc(Oc3ccc(C(N)=O)cn3)cc2)[C@H]1c1ccccc1", "Activity": "inactive"}, {"smiles": "NC(=O)c1ccc(Oc2ccc(CN3CCC[C@@H]3c3cccc(F)c3)cc2)c(F)c1", "Activity": "inactive"}, {"smiles": "Cc1cc(C)cc([C@H]2CCCN2Cc2ccc(Oc3ccc(C(N)=O)cc3F)cc2)c1", "Activity": "inactive"}]}, {"molecular_target": "T3, Delta-type opioid receptor", "experiment": "Antagonist activity at human opioid delta receptor expressed in HEK293 cells assessed as inhibition of DPDPE-induced [35S]GTP-gamma-S binding after 4 hrs by scintillation counting", "assay_type": "functional, cell-based", "units": {"Kb": "nM"}, "values": [{"smiles": "NC(=O)c1ccc(Oc2ccc(CN3CCCC3c3ccccc3)cc2)nc1", "note": "(racemic)", "Kb": 635}, {"smiles": "NC(=O)c1ccc(Oc2ccc(CN3CCCC3c3cccc(F)c3)cc2)c(F)c1", "note": "(racemic)", "Kb": 525}, {"smiles": "CC1(C)CN(Cc2ccc(Oc3ccc(C(N)=O)cn3)cc2)[C@H]1c1ccccc1", "Kb": "> 1000"}, {"smiles": "NC(=O)c1ccc(Oc2ccc(CN3CCC[C@@H]3c3cccc(F)c3)cc2)c(F)c1", "Kb": "> 1000"}, {"smiles": "Cc1cc(C)cc([C@H]2CCCN2Cc2ccc(Oc3ccc(C(N)=O)cc3F)cc2)c1", "Kb": 220}]}, {"molecular_target": "T3, Delta-type opioid receptor", "experiment": "Displacement of [3H]diprenorphine from human opioid delta receptor expressed in HEK293 cells after 120 mins by scintillation counting", "assay_type": "cell-based", "how_it_was_run": "as §2", "units": {"Ki": "nM"}, "values": [{"smiles": "NC(=O)c1ccc(Oc2ccc(CN3CCCC3c3ccccc3)cc2)nc1", "note": "(racemic)", "Ki": "> 500"}, {"smiles": "NC(=O)c1ccc(Oc2ccc(CN3CCCC3c3cccc(F)c3)cc2)c(F)c1", "note": "(racemic)", "Ki": 187}, {"smiles": "CC1(C)CN(Cc2ccc(Oc3ccc(C(N)=O)cn3)cc2)[C@H]1c1ccccc1", "Ki": "> 500"}, {"smiles": "NC(=O)c1ccc(Oc2ccc(CN3CCC[C@@H]3c3cccc(F)c3)cc2)c(F)c1", "Ki": "> 500"}, {"smiles": "Cc1cc(C)cc([C@H]2CCCN2Cc2ccc(Oc3ccc(C(N)=O)cc3F)cc2)c1", "Ki": 165}]}, {"molecular_target": "T2, Kappa-type opioid receptor", "experiment": "Agonist activity at human opioid kappa receptor expressed in CHO cells assessed as stimulation of [35S]-GTPgammaS binding at 10 uM", "assay_type": "functional, cell-based", "how_it_was_run": "as §3", "values": [{"smiles": "NC(=O)c1ccc(Oc2ccc(CN3CCCC3c3ccccc3)cc2)nc1", "note": "(racemic)", "Activity": "inactive"}, {"smiles": "NC(=O)c1ccc(Oc2ccc(CN3CCCC3c3cccc(F)c3)cc2)c(F)c1", "note": "(racemic)", "Activity": "inactive"}, {"smiles": "CC1(C)CN(Cc2ccc(Oc3ccc(C(N)=O)cn3)cc2)[C@H]1c1ccccc1", "Activity": "inactive"}, {"smiles": "NC(=O)c1ccc(Oc2ccc(CN3CCC[C@@H]3c3cccc(F)c3)cc2)c(F)c1", "Activity": "inactive"}, {"smiles": "Cc1cc(C)cc([C@H]2CCCN2Cc2ccc(Oc3ccc(C(N)=O)cc3F)cc2)c1", "Activity": "inactive"}]}]}
